# Compounds with a hit are over-represented: about 3.8% of the library has one in this group of screens.
# FGF22 binding-1: binders of recombinant human FGF22 by thermal shift; Q9HCT0; SYPRO orange fluorescence; percent of sucrose octasulfate shift, DMSO zero; activity (Tm shift, normalised), % at 9.99 µM; actives 1.5% (n = 340,000); AID 651658;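 active means mean Tm shift, scaled 0 neutral to 100 positive control, at about 1.3% or above, every replicate too, limit read from the data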
# Target sequence (Q9HCT0 whole entry, looked up): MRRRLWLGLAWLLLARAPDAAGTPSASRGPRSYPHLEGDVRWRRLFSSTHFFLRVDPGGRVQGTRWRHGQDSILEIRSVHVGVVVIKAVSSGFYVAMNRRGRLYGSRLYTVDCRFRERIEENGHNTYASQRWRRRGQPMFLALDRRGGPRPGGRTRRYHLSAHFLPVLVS
# SIRT5 inh: sirtuin-5 (human) deacylase inhibition | Q9NXA8 | inhibition, % at 15 µM | actives 1.1% (n = 330,000) | Purified SirT5, succinyl-peptide AMC, trypsin-coupled fluorescence; in the data active means inhibition above about 15%
# Target sequence (Q9NXA8 whole entry, looked up): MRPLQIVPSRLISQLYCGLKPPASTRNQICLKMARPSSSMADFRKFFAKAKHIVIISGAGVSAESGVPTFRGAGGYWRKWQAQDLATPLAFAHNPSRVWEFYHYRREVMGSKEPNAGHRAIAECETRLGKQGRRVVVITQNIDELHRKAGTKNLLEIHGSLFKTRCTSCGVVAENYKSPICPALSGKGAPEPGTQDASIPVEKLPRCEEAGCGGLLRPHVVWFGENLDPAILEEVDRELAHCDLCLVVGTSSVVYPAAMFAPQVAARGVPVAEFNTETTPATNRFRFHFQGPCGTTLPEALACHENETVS
# ARNT-TACC3 inh: disrupts binding between human ARNT and TACC3. Q9Y6A5. AlphaScreen His-ARNT PAS-B/GST-TACC3 binding, luminescence; TACC3 fragment carries E629A point mutation. inhibition, % at 9.99 µM. actives 0.66% (n = 390,000);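 active means mean inhibition of replicates at least 50% and at least half of replicates each reaching 50%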
# FN deposition inh: fibronectin deposition inhibition | AH1F fibroblasts, Alexa488-fibronectin deposition fluorescence, overnight | inhibition, % at 12.6 µM | actives 0.086% (n = 350,000) | AID 743247;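 active means mean inhibition across replicates of 30% or more, regardless of how many single replicates reach that level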
#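 material = AH1F fibroblast monolayer depositing Alexa488-labelled fibronectin into matrix | amount = 10000 AH1F cells/well | buffer or medium = DMEM plus 2% serum, read in PBS | incubation = 1 h cell adhesion before compound, then overnight fibronectin incubation | detection = fluorescence at 485 nm excitation, 525 nm emission | evaluation = percent inhibition as loss of matrix-bound fibronectin fluorescence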
# Xi reactivation: reactivates the inactive X chromosome in mouse fibroblasts. XiGFP mouse fibroblasts, % GFP-positive cells imaging, 3 d; cells co-treated with 5-aza-dC sensitizer; scaled so ellipticine positive control = 100%. actives 0.055% (n = 360,000). AID 743238. activation, % at 7.58 µM;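 active means mean normalized replicate activation at least 10% and every replicate at or above 10%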
#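 Assay system – SV40-immortalized XiGFP fibroblast cells, line 68-5-11 · Buffer or medium – DMEM supplemented with 5-aza-dC as sensitizing agent · Dosing – one concentration, pinned · Benchmarks – positive control ellipticine, 6 µM final · Times – 3 days compound exposure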
# DENV2 CPE rescue: inhibitors of DENV2 cytopathic effect; actives 1.7% (n = 350,000); CPE inhibition, % at 9.99 µM; DENV2-infected cells, cytopathic effect rescue, plate reader; in the data active means CPE inhibition above about 20%, passing the limit was not always enough; tested in BHK-21 cells
# FGF22 binding-2: binders of human FGF22 by thermal shift. actives 2% (n = 1,000). AID 720646. shares compounds with FGF22 binding-1. recombinant FGF22 thermal shift, SYPRO orange fluorescence. thermal shift activity, °C (ΔTm) at 38 µM;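 active means fitted rise in melting shift crosses a set limit at or below the top valid dose tested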
# FGF22 TSA DP: FGF22 (human) binding by thermal shift. shares compounds with FGF22 binding-1. Thermal shift assay, SYPRO orange, melting temperature shift. Tm shift (activity), % at 38 µM. 50 tested, under 10 active. AID 743017;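 active means compounds whose fitted dose curve of melting temperature shift rises past a set threshold within the tested doses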
# TSA no protein: shows thermal shift signal without protein, FGF22 counter-screen; shares compounds with FGF22 binding-1; compound-only SYPRO orange thermal shift counter-screen, no protein; AC50, µM (titrated, usually from 38 µM); actives 2% (n = 1,000);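 active means rising signal whose fitted curve reaches the 0.54 level within the top valid dose, showing a melting point, actives reach about 13 µM in these data; inactive means the rest, including activity in the opposite direction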; further: value is where the raw curve crosses a fixed level and not half-maximal
# Numbers stand for hits; i = inactive; nt = no result shown; ! = not active in a repeat.
SMILES,FGF22 binding-1,SIRT5 inh,ARNT-TACC3 inh,FN deposition inh,Xi reactivation,DENV2 CPE rescue,FGF22 binding-2,TSA no protein,others
O=C(N/N=C/c1ccncc1)c1cccc(NC(=O)c2ccc(Cl)cc2)c1,2.4,i,i,i,i,nt,i,i,
C[C@H](CO)N1C[C@H](C)[C@@H](CN(C)Cc2ccc(C(F)(F)F)cc2)Oc2c(NC(=O)C3CCOCC3)cccc2C1=O,i,i,i,nt,i,i,nt,nt,
CCC(=O)N(NC1=NS(=O)(=O)c2ccccc21)S(=O)(=O)c1ccc(C)cc1,1.7,i,i,i,i,i,i,i,
O=S(=O)(Nc1nnc(C(F)(F)F)s1)c1ccc(Cl)cc1,2.6,i,i,i,i,i,nt,i,FGF22 TSA DP=i
CN1C(=O)c2cc(NC(=O)c3cccc(F)c3)ccc2OC[C@@H]2O[C@H](CC(=O)NCc3ccccc3)CC[C@@H]21,2.2,nt,i,i,i,i,i,i,
CNC[C@@H]1Oc2c(NS(=O)(=O)c3cn(C)cn3)cccc2C(=O)N([C@H](C)CO)C[C@@H]1C,i,i,i,i,i,i,nt,nt,
Cc1cc(C)n2c(Nc3c(C)cccc3C)c(-c3cccnc3)nc2n1,i,nt,nt,i,i,i,nt,nt,
CC(C)N(C[C@H]1[C@H](c2ccccc2)[C@@H](CO)N1S(C)(=O)=O)C(=O)CN(C)C,1.2,nt,i,i,i,i,i,i,
Oc1ccc(-c2csc(Nc3ccccn3)n2)c(O)c1,2.8,i,i,i,i,i,i,11.4µM,
Cc1ccc(S(=O)(=O)N[C@@H]2C=C[C@@H](CC(=O)NC3CCCCC3)O[C@H]2CO)cc1,i,i,i,i,i,i,nt,nt,
C[C@@H]1CN([C@@H](C)CO)C(=O)c2cccc(NC(=O)c3ccncc3)c2O[C@H]1CN(C)Cc1ccc(-c2ccccc2)cc1,i,i,i,i,i,i,nt,nt,
O=C(N/N=C/c1ccncc1)c1cccc(N/N=C/c2ccncc2)c1,1.5,i,i,nt,i,i,i,i,
CCOC(=O)Cn1c2ccccc2n2nc(CCC(=O)O)c(=O)nc12,18.7,i,i,i,i,i,i,i,
Cc1ccc(S(=O)(=O)N(C)C[C@H]2Oc3ccc(NC(=O)CCN4CCOCC4)cc3CC(=O)N([C@H](C)CO)C[C@@H]2C)cc1,i,i,i,nt,i,i,nt,nt,
CCCN(C)C[C@H]1OCCCC[C@H](C)Oc2ccc(NS(C)(=O)=O)cc2C(=O)N([C@H](C)CO)C[C@H]1C,nt,nt,nt,nt,i,nt,nt,nt,
C[C@@H](NC(=O)C[C@@H]1CC[C@H](NC(=O)C2CCOCC2)[C@H](CO)O1)c1ccccc1,i,i,i,i,i,i,nt,nt,
O=C1Nc2cc(Cl)c(Cl)cc2N(O)N1c1ccc(Cl)cc1,28.0,i,i,nt,nt,i,i,i,
COc1ccccc1C#Cc1ccc([C@H]2[C@H]3CN(C(=O)C4CC4)CCCCN3[C@H]2CO)cc1,i,i,i,nt,nt,i,nt,nt,
S=C(NCc1ccco1)NC1CCCc2ccccc21 (configuration not stated),i,i,i,i,i,i,nt,nt,
C[C@H]1CN([C@@H](C)CO)C(=O)c2cc(C3=CCCC3)cnc2O[C@H]1CN(C)C(=O)CN(C)C,1.4,i,i,i,i,i,i,i,
C[C@@H]1CN([C@H](C)CO)C(=O)c2cc(N(C)C)ccc2O[C@@H]1CN(C)CC1CCCCC1,1.4,i,i,i,i,i,i,i,
O=C(N/N=C/c1ccc(O)cc1)c1cccc(N/N=C/c2ccc(O)cc2)c1,1.7,i,nt,i,i,nt,i,i,
Cc1noc(C)c1NC(=O)Nc1ccc2c(c1)C(=O)N(C)[C@H]1CC[C@H](CC(=O)N[C@@H]3CCN(Cc4ccccc4)C3)O[C@@H]1CO2,1.8,i,i,i,i,i,i,i,
O=C(O)C1CCN(S(=O)(=O)Cc2ccccc2)CC1,11.7,i,i,i,i,i,i,i,
CCCOC(=O)c1ccc(Oc2cn[nH]c2-c2ccc(O)cc2O)cc1,1.5,i,i,i,nt,i,i,i,
SMILES,FGF22 binding-1,SIRT5 inh,ARNT-TACC3 inh,FN deposition inh,Xi reactivation,DENV2 CPE rescue,FGF22 binding-2,TSA no protein,others
O=C(c1ccccc1)c1ccc2nc(-c3ccc(NC(=O)c4ccccc4F)cc3)[nH]c2c1,nt,nt,i,nt,nt,nt,nt,nt,
O=C(CC(F)(F)F)N1C[C@H]2[C@@H](c3ccccc31)[C@@H](CO)N2C(=O)C1CCOCC1,i,i,i,nt,i,i,nt,nt,
Cc1noc(C)c1S(=O)(=O)Nc1cccc2c1O[C@@H](CN(C)S(=O)(=O)c1ccccc1)[C@@H](C)CN([C@H](C)CO)C2=O,i,i,i,nt,i,i,nt,nt,
Cc1c2c(n3c(nc4ccccc43)c1C#N)N(CCN(C)C)CC2,1.4,i,i,i,i,i,i,i,
C[C@@H]1CN([C@@H](C)CO)C(=O)c2cc(NS(=O)(=O)c3cn(C)cn3)ccc2O[C@@H]1CN(C)CC1CC1,1.4,i,i,nt,i,i,i,i,
COc1ccc(NC(=O)N(C)C[C@H]2Oc3c(NC(=O)c4ccc(-c5nccs5)cc4)cccc3C(=O)N([C@@H](C)CO)C[C@H]2C)cc1,i,i,i,nt,i,i,nt,nt,
Cc1nc2c(C)cccc2cc1C(=O)N/N=C/c1ccc(O)cc1,2.2,i,i,i,i,i,i,i,
C[C@@H]1CN([C@@H](C)CO)C(=O)c2cc(Br)cnc2O[C@H]1CN(C)C(=O)C1CC1,2.4!,i,i,i,i,i,i,i,
CCN(CC)S(=O)(=O)c1ccc(NC2=NS(=O)(=O)c3ccccc32)cc1,i,i,i,nt,nt,nt,nt,nt,
CN1C(=O)c2cc(NC(=O)Cc3ccccc3)ccc2OC[C@@H]2O[C@H](CC(=O)O)CC[C@H]21,1.4,i,i,i,i,i,i,i,
CCOC(=O)C1(C)CCCN1C(=O)c1ccc(OC)c(F)c1 (configuration not stated),i,nt,nt,nt,i,i,nt,nt,
O=c1c2ccccc2n(Cc2ccccc2F)c(=O)n1Cc1ccccc1F,nt,nt,i,i,nt,nt,nt,nt,
N/C(=N\OCC(=O)Nc1ccc(F)c(Cl)c1)c1ccccc1,1.6,i,nt,i,i,i,i,i,
C[C@@H]1CN([C@@H](C)CO)S(=O)(=O)c2ccc(C3=CCCC3)cc2O[C@@H]1CN(C)C(=O)C1CCCCC1,1.5,i,i,nt,i,i,i,i,
C[C@@H]1CN([C@@H](C)CO)C(=O)c2cc(NC(=O)CCCN(C)C)ccc2O[C@H]1CN(C)C(=O)Nc1ccc(F)cc1,i,i,i,nt,i,i,nt,nt,
COC(=O)Cc1n[nH]c(=O)c2ccccc12,12,i,i,nt,nt,i,i,i,
O=C(c1cccc(F)c1)N1C[C@@H]2[C@H](c3ccccc31)[C@@H](CO)N2C(=O)C1CCCC1,i,i,i,i,i,i,nt,nt,
